hERG rescue: hERG rescue from dofetilide block, primary screen, cell-based, CHO-hERG, FluxOR thallium flux, dofetilide IC70. dofetilide IC70 present. activation (rescue from dofetilide block), less the hit threshold, % at 10 µM. 0.51% of 310,000 active. AID 1511, 2009;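 active = activation above the mean of controls blocked by dofetilide plus 5 SD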;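 note: thallium influx through hERG after potassium depolarization seen as dye fluorescence rise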
KCNQ1 block: inhibitors of human KCNQ1 channel, primary screen, cell-based, thallium flux, high-throughput; Potassium voltage-gated channel subfamily KQT member 1 (Homo sapiens), P51787; CHO-K1 KCNQ1, FluxOR thallium flux fluorescence; active compounds read high; B-score at 10 µM; 1.3% of 310,000 active;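 active = compounds whose thallium flux B-score, printed positive for inhibition, exceeds three library SD while starting fluorescence stays within three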;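 note: channel opened by potassium depolarization with thallium stimulus after 20 min compound exposure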
KCNQ1 act: potentiators or activators of KCNQ1 channel, primary screen, cell-based, thallium flux, high-throughput; Potassium voltage-gated channel subfamily KQT member 1 (Homo sapiens), P51787; 0.35% of 310,000 active; B-score at 10 µM; CHO-K1 KCNQ1, thallium flux FluxOR fluorescence; active compounds read high;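 active = fluorescence ratio B-score, a plate-corrected score, at least three library SD, with initial intensity B-score within 5 SD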
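Assay system: CHO-K1 cells stably expressing KCNQ1; Medium: assay buffer with matched DMSO; Also added: K+/Tl+ depolarizing stimulus; Dosing: single dose; Timing: dye 90 min, compound 20 min, room temperature; Measured by: kinetic FluxOR thallium fluorescence, 10-s 1-Hz baseline, 110-s post-stimulus read; Read-out: peak-minus-minimum fluorescence over initial fluorescence, negative-control normalized, B-scored.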
KCNK9 inh: KCNK9 potassium channel inhibitors, primary screen, HEK293 cells, thallium flux. FluxOR thallium flux fluorescence; active compounds read low. B-score at 10 µM. Potassium channel subfamily K member 9 (Homo sapiens), Q9NPC2. 1.2% of 310,000 active;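 active = ratio B-score over 3 SD below the library mean, with starting fluorescence within 5 SD of its mean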;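 note: negative B-score means less thallium flux so channel inhibition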
Target sequence (Q9NPC2 whole entry, looked up): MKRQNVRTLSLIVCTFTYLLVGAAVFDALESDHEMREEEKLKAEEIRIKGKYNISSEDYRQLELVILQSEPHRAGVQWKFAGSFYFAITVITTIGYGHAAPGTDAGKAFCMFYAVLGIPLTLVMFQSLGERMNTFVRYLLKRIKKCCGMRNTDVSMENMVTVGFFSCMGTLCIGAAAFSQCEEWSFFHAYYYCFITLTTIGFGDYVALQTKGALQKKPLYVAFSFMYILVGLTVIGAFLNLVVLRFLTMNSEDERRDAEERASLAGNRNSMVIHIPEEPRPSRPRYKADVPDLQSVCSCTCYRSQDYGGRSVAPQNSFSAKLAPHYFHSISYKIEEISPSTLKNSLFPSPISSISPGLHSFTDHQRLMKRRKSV
KCNK3 block: human KCNK3 channel inhibitors, primary screen, CHO cells, FluxOR thallium flux, B-score. FluxOR fluorescence; active compounds read low. Potassium channel subfamily K member 3 (Homo sapiens), O14649. B-score at 10 µM. AID 602410, 2012. 0.84% of 340,000 active;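 active = B-score under library mean minus 4 SD, starting fluorescence ratio at most library mean plus 5 SD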;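 note: more negative B-score means stronger inhibition of thallium flux through KCNK3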
KCNK9 block conf: KCNK9 potassium channel inhibitors, confirmation, HEK293 cells, thallium flux, duplicate. shares compounds with KCNK9 inh. FluxOR thallium flux fluorescence. inhibition, % at 10 µM. 43% of 4,900 active. AID 492992, 2010;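 active = thallium signal inhibited by more than 5 SD of the compound-free buffer control wells, on both duplicate plates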;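 note: 0% = assay buffer control wells without compound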
Kir2-1 spec: mouse Kir2.1 channel inhibition, confirmation, selectivity assay for KCNK9 modulator project, cell-based, HEK293, thallium flux; shares compounds with KCNK9 inh; Kir2.1 cells, FluxOR thallium flux fluorescence; inhibition, % at 10 µM; 4% of 4,900 active;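 active = thallium signal drop more than 5 SD beyond the mean of the no-compound control wells, seen in both duplicate plates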;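 note: signal is fluorescence rise after thallium addition divided by baseline fluorescence; plate controls were assay buffer only for no effect and full block by chlorpromazine control for full effect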
KCNK9 uninduced: thallium flux in non-induced HEK293 cells, confirmation, counter-screen for KCNK9 inhibitor project, cell-based, second counter screen, non-induced KCNK9-HEK293; shares compounds with KCNK9 inh; FluxOR thallium flux; inhibition, % at 10 µM; 40% of 4,900 active; AID 492997, 2010;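 active = thallium signal drop beyond 5 SD of the untreated control mean, on both duplicate plates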;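 note: plate controls were buffer only IC0 wells for no effect and SID17386958 at its maximal inhibitory level for full effect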
KCNK3 inh conf: retest of human KCNK3 channel inhibitors, confirmation, CHO cells, FluxOR thallium flux, triplicate; shares compounds with KCNK3 block; FluxOR fluorescence; 0% buffer, 100% carvedilol maximal block; ratio percent of control, % at 10 µM; 99% of 2,400 active; AID 651638, 2012;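 active = ratio percent of control, averaged over triplicates, above buffer control mean plus 5 SD, cut at about 64% in these data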;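 note: ratio is the fluorescence rise from min to max over baseline after thallium stimulus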
KCNK3 noninduced: thallium flux inhibition in non-induced cells, primary screen, counter-screen for KCNK3 inhibitor project, cell-based, non-induced KCNK3 line, FluxOR thallium, triplicate; 40% of 2,400 active; shares compounds with KCNK3 block; thallium flux ratio (lower = more inhibition) at 10 µM; non-induced KCNK3 parental cells; active compounds read low;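 active = thallium flux ratio, averaged over three wells, more than 5 SD below the buffer control mean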;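 note: host cells are CHO cells without KCNK3 induction; ratio is peak minus trough fluorescence over baseline then normalized to buffer controls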
Starred values were filed as active, the others as inactive; i = inactive; . = no result shown. Only some compounds are listed: those with a hit (about 3.1% of all), similar ones and a draw of the others.

SMILES	hERG rescue	KCNQ1 block	KCNQ1 act	KCNK9 inh	KCNK3 block	KCNK9 block conf	Kir2-1 spec	KCNK9 uninduced	KCNK3 inh conf	KCNK3 noninduced
CCc1nc(N2CCN(C(=O)CCl)CC2)c2c3c(sc2n1)CC(C)CC3 (centres undefined)	-12	i	i	i	i	.	.	.	.	.
CC(C)C(c1nnnn1C(C)(C)C)N1CCN(c2cccc(Cl)c2)CC1 (centres undefined)	-7	i	i	-12*	-10*	58%*	i	36%*	126*	0.15*
COc1ccc(OC)c(NC2=C(Cl)C(=O)N(Cc3ccccc3)C2=O)c1	-11	i	i	i	i	.	.	.	.	.
O=C(COC(=O)c1ccccc1SCC(=O)N1CCCC1)NCc1ccccc1	-8	i	i	i	i	.	.	.	.	.
COc1ccc(CN2CCCC(C(=O)c3ccc(Cl)cc3)C2)cc1Cn1cccn1 (centres undefined)	-23	i	i	i	i	i	i	i	.	.
COCCC(=O)N1CCC(Oc2ccc(C(=O)NCc3cccc(C)n3)cc2)CC1	-2	i	i	i	i	.	.	.	.	.
Cc1oc(-c2cccc(C(F)(F)F)c2)nc1CN1CCN(c2ccccn2)CC1	-18	i	i	i	i	i	i	i	.	.
COc1ccccc1C1N=C(c2ccccc2C)NO1 (centres undefined)	-4	i	i	i	i	.	.	.	.	.
CC(=O)Nc1ccc(C(=O)OCC(=O)Nc2c(C)n(C)n(-c3ccccc3)c2=O)cc1	.	.	.	.	i	.	.	.	.	.
Cn1c(=O)[nH]c(=O)c2c1nc(N/N=C/c1ccncc1)n2Cc1ccc(Cl)cc1	-2	i	i	i	i	.	.	.	.	.
Cn1nc(-c2ccccc2)c(-c2nc(-c3cccc(Cl)c3)no2)c1Cl	-10	i	i	-9.6*	-8.8*	33%*	i	30%*	103*	i
CCOC(=O)C1=CNS(=O)(=O)NC1CCc1ccccc1 (centres undefined)	.	.	.	.	i	.	.	.	.	.
CCOc1cc(-c2nc(-c3ccccc3)c(-c3cc([N+](=O)[O-])ccc3C)[nH]2)ccc1O	-16	7*	i	-12*	-9.6*	56%*	i	i	124*	0.12*
O=C(Nc1ccccc1O)c1cccc(S(=O)(=O)Nc2ccccc2O)c1	-6	i	i	i	i	.	.	.	.	.
COCCNC(=O)c1cc2cc3ccc(OC)cc3nc2o1	-4	i	i	i	i	.	.	.	.	.
CCOc1ccccc1C(=O)Nc1cc2c(cc1N1CCCC1)n(CC)c(=O)n2CC	-29	i	i	-14*	-8.8*	51%*	i	22%*	101*	i
COc1ccc(NC(=O)/C(C#N)=C\c2ccc(N3CCOCC3)o2)cc1	-22	10*	i	-8.7*	-12*	48%*	36%*	76%*	132*	0.091*

Screening results from PubChem BioAssay.
